# Experimental data gathered from unrelated publications.
# Lines come from different studies, so protocols differ.
# Target: Tyrosine-protein kinase receptor UFO (AXL, Homo sapiens, UniProt P30530)
# Sequence (P30530 26-894, as in one of the studies): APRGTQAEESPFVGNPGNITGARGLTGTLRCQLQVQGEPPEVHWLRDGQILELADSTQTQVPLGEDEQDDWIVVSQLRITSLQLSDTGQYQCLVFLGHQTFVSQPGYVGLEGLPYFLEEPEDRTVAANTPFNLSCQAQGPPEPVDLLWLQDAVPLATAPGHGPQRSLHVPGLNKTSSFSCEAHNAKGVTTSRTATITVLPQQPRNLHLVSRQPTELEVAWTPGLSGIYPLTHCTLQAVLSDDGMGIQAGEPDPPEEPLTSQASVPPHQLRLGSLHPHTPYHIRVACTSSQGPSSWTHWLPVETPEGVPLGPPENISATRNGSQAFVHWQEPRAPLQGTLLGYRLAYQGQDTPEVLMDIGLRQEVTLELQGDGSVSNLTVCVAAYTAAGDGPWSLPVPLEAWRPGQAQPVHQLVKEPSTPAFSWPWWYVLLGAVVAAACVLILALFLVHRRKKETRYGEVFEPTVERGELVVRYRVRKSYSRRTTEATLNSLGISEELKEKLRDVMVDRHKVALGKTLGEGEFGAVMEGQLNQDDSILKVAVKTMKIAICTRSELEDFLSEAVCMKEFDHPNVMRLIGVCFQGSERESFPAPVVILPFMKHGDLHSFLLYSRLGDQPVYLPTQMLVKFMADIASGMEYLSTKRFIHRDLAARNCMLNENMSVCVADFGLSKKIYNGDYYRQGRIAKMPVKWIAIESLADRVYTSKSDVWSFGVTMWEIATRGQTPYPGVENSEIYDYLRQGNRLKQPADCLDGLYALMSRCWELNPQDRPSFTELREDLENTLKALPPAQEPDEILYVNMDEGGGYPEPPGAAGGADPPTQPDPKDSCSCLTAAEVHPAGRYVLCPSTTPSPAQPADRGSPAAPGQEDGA
Compound,test,setting,endpoint,result
CNC(=O)c1ccccc1Nc1nc(Nc2ccc(CO)nc2)ncc1Cl,"enzyme activity, inhibitor",1 µM,remaining activity,2.06%
CO[C@@H]1[C@H](N(C)C(=O)c2ccccc2)C[C@H]2O[C@]1(C)n1c3ccccc3c3c4c(c5c6ccccc6n2c5c31)C(=O)NC4,"enzyme activity, inhibitor",1 µM,inhibition,92%
C[C@]1(O)CCCN(c2nc(Nc3ccc(S(=O)(=O)N[C@H]4CC[C@H](CN5CCN(c6ccc(C7CCC(=O)NC7=O)cc6F)CC5)CC4)cc3F)ncc2C(F)(F)F)C1 (some centres unmarked),"binding, competition with immobilised ligand",1 µM,remaining binding,40%
CNC(=O)c1ccccc1Nc1nc(Nc2ccc(CO)cc2)ncc1Cl,"enzyme activity, inhibitor",1 µM,remaining activity,1.13%
COc1ccc2oc(-c3ccc4nc(N)oc4c3)c/c(=N\c3ccccc3NC(=O)CCN)c2c1,binding,1 µM,remaining binding,96%
CC#CC(=O)N1CCC[C@H]1c1nc(-c2ccc(C(=O)Nc3ccccn3)cc2)c2c(N)nccn12,"enzyme activity, inhibitor",1 µM,inhibition,5%
C1=C/COCc2cc(ccc2OCCN2CCCC2)Nc2nccc(n2)-c2cccc(c2)COC/1,binding,0.1 µM,remaining binding,38%
COc1ccc2[nH]c3c4[nH]c5ccc(OC)cc5c4c4c(c3c2c1)C(=O)NC4=O,"binding, competition with immobilised ligand",1 µM,remaining binding,30%
CNS(=O)(=O)c1ccc(Nc2ncc(C(F)(F)F)c(N3CCC[C@](C)(O)C3)n2)c(C)c1,"binding, competition with immobilised ligand",1 µM,remaining binding,70%
CS(=O)(=NC#N)c1ccccc1Nc1nc(Nc2ccc(CO)nc2)ncc1Cl (centres unmarked),"enzyme activity, inhibitor",1 µM,remaining activity,14.9%
CCCCC(=O)Nc1ccc(-c2ccc3ncn(CCC)c(=O)c3c2)cn1,"binding, competition with immobilised ligand",0.5 µM,remaining binding,95%
Cc1ccc(NC(=O)c2ccnc(C(F)(F)F)c2)cc1-c1cc(OCCO)nc(N2CCOCC2)c1,"binding, competition with immobilised ligand",1 µM,remaining binding,90%
CS(=O)(=O)c1ccccc1Nc1nc(Nc2ccnc(CO)c2)ncc1Cl,"enzyme activity, inhibitor",1 µM,remaining activity,4.41%
N#Cc1ccc(NC(=O)Nc2ccccc2)cc1,"cell-free assay, competition with immobilised ligand",25 µM,remaining binding,100%
